One may read the inhibition as the change of the read-out against control, counted positive when it falls.

Test [1] in a line: inhibitors of TNFa-induced NFkB p65 translocation, primary screen, imaging, HUVEC, MLSMR starter and 10KST1 sets (AID 438;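 active = inhibition above 20% together with a positive visual image hit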;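 also: compound added about 3h40 before a 20 min TNFalpha stimulation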;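 as to inhibition: signal is the nuclear over cytoplasmic p65 intensity ratio per well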). The settings on record: HUVEC TNFa-induced p65 nuclear translocation; cell count: measured here: nuclei count (cytotoxicity indicator), at 2.08 µM; inhibition: at 2 µM, stronger effect = higher value, 0% TNFa-plus-vehicle, 100% no-TNFa wells.
The nature of test [2]: inhibitors of E-selectin induction by TNFa, primary screen, imaging, HUVEC, immunofluorescence, MLSMR starter and 10KST1 sets (AID 487;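 active = visually confirmed hit in the image check and inhibition above 20%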;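 as to inhibition: signal is fraction of cell area covered by stained E-selectin grains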;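 as to nuclei count: 100% = median nuclei count of all wells on the same plate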). Particulars: HUVEC TNFalpha-induced E-selectin immunofluorescence imaging, at 2 µM; inhibition: stronger effect = higher value; nuclei count: measured here: cell number, toxicity.
Test [3] in a line: DUSP6 inhibitors restoring Erk phosphorylation by chemical complementation, primary imaging in DUSP6-transfected HeLa (AID 609).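 As to inhibition: phospho-Erk level distribution per well compared with pooled transfected vehicle control wells.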 The settings on record: HeLa MKP-3 transfected, phospho-Erk imaging KS statistic, at 10 µM, cells stimulated with TPA for 15 min.
Test [4] deals with Dual specificity protein phosphatase 6 (Homo sapiens) (UniProt Q16828). The test is described as above. The settings on record: HeLa MKP-3 transfected, phospho-Erk imaging KS statistic; at 10 µM; stronger effect = higher value; cells stimulated with TPA for 15 min.
Chain of Dual specificity protein phosphatase 6 (Homo sapiens) (Q16828 whole entry, looked up): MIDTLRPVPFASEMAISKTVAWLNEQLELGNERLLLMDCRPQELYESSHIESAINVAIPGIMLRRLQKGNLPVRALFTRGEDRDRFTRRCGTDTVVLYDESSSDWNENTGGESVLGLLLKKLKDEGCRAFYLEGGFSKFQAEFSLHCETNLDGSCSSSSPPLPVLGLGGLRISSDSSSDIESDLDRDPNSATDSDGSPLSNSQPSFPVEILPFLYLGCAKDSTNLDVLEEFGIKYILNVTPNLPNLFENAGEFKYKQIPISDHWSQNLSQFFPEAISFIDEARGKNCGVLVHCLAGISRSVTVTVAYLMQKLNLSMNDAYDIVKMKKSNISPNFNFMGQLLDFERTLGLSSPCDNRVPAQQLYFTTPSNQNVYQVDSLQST
The target in test [5] is Voltage-gated potassium channel subunit beta-2 (Rattus norvegicus) (UniProt P62483). Kind of test: KvBeta enzyme negative modulators, primary screen, biochemical, NADPH fluorescence (AID 622;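 active = fluorescence slope higher than the sample average by over 3 SD, cut at about -0.22 in these data, passing the limit was not always enough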;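 also: slope of raw intensity against log time taken from 70 to 1610 s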). Particulars: recombinant KvBeta, 4-cyanobenzaldehyde reduction, at 10 µM, stronger effect = higher value.
Chain of Voltage-gated potassium channel subunit beta-2 (Rattus norvegicus) (P62483 whole entry, looked up): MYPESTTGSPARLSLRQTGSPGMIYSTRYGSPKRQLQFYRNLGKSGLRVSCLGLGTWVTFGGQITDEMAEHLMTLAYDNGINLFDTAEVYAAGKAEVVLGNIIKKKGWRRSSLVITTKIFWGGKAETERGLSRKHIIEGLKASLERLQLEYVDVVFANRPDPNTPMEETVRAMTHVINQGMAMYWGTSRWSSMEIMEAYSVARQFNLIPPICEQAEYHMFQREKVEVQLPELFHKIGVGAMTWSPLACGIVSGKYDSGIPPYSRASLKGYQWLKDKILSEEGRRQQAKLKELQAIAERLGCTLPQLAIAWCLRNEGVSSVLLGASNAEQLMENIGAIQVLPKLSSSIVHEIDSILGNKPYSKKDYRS
Test [6] has the same target. The test is described as follows: KvBeta positive modulators, primary screen, biochemical, NADPH fluorescence (AID 623;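 active = NADPH fluorescence slope more negative than the mean of all samples by about 3 SD, 99.7% confidence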;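 also: fluorescence intensity change per second fitted from 20 to 320 s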). Particulars: Recombinant KvBeta, NADPH fluorescence decrease slope, 10 min; at 10 µM; stronger effect = lower value.
Test [7] concerns the target Alpha-2C adrenergic receptor (Homo sapiens) (UniProt P18825). Kind of test: modulators of alpha2C/GIRK thallium flux, primary screen, cell-based, HEK293 alpha2C/GIRK1/2 (AID 624;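 active = fluorescence slope after compound addition differing from the mean of all screened samples at 99.7% confidence, in either direction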;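 also: slope of fluorescence ratio to pre-addition baseline per second over 15 to 24 s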). The settings on record: thallium flux BTC fluorescence, at 10 µM, actives lie on both sides.
Test [8] is described as follows: inhibitors of larval lipid processing in zebrafish, primary screen, whole organism, PED6 fluorescence, gall bladder and intestine (AID 686;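 active = a full or partial loss of lipid-probe fluorescence in the fish gall bladder, intestine or both, judged by eye; inactive = no fluorescence loss, or compound toxic to the fish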;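 also: signal comes from phospholipase A2 cleavage of quenched PED6 carried via bile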). Particulars: Zebrafish larvae PED6 lipid processing, fluorescence scoring; screened at 20 µM (by protocol). In outline: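 Doses: 20 µM single dose. Test system: live zebrafish larvae aged 5-7 days, whole organism. Quantity: five larvae per well. Measured by: By-eye fluorescence microscopy. Reagent: ingested quenched lipid PED6 at 100 nM. Read-out: visual per-well fluorescence inhibition score. Times: overnight exposure of larvae to compound plus PED6.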

Test [9] in a line: inhibitors of Chlamydomonas gravitaxis, primary screen, whole organism, Chlamydomonas reinhardtii, WT vs cilia-less mutant, absorbance, 96-well (AID 463189;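 active = inhibition at or above 50% relative to wild type and mutant plate controls; inactive = inhibition below 50%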;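 also: 0% = wild type cc124 cells in DMSO and 100% = ciliumless bld1 mutant cells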). Particulars: OD600 absorbance, 2 days, at 10 µM, stronger effect = higher value.
Setting [10] is: measured here: cell density z-score.
[11] abbreviates: measured here: nuclear c-Myc green intensity z-score.
The mark [12] stands for this setting: measured here: nuclear pErk red intensity z-score, stronger effect = higher value.

Active and inactive are the calls of the source.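 The calls were made as follows, unless noted: active = compounds giving at least 50% inhibition in the cell-based MKP-3 phosphatase rescue imaging test; inactive = the rest.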

Chain of Alpha-2C adrenergic receptor (Homo sapiens) (P18825 whole entry, looked up): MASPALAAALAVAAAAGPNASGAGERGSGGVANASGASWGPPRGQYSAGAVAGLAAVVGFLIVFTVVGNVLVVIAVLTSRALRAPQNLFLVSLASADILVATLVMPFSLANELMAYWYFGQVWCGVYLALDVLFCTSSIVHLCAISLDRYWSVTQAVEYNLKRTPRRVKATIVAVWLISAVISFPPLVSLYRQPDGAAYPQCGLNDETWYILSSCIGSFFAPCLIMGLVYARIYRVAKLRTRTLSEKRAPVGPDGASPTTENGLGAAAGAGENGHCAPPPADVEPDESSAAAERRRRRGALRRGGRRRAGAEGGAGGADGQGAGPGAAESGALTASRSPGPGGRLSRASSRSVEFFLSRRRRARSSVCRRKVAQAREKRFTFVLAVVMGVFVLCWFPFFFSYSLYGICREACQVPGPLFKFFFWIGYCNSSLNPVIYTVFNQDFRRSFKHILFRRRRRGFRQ

In the case of `O=C1CCC(=O)N1c1nc2nc(-c3ccccc3)cc(-c3ccccc3)n2n1`, the cell count in test [1] stood at 360. The inhibition in test [1] was -6.9% (inactive); in [2], -15.6% (inactive); in test [4], 5.42% (inactive); in test [9], 46.1% (inactive). In addition, the nuclei count in test [2] is 91%. The z-score in test [3] (setting [10]) is -0.411; in test [3] (setting [11]), 1.12; in test [3] (setting [12]), 0.232. Further, the fluorescence slope in test [5] was -0.467 (inactive). Also, the NADPH fluorescence slope in test [6] was -3e-05 (inactive). Further, the slope in test [7] was 0.00473 (inactive). Moreover, the call in test [8] was inactive.

Take `c1csc(-c2nn3c(C4CCCCC4)nnc3s2)c1`: the cell count in test [1] was 623. In addition, the inhibition is -8.5% (inactive) in [1], -52.2% (inactive) in test [2], -15% (inactive) in test [4] and 13.7% (inactive) in test [9]. The compound further gave a nuclei count in [2] of 155%. For the same compound, the values for the z-score in [3] (setting [10]), in [3] (setting [11]) and in [3] (setting [12]) were -1.83, -0.584 and 2.62, respectively. Also, in [5], the fluorescence slope is -0.426 (inactive). The NADPH fluorescence slope in test [6] was -0.00015 (inactive). For the same compound, in [7], the slope was 0.00407 (inactive). Besides, in [8], the compound was classed as inactive.

`CCCCCCOC(=O)CCn1[nH]c(=O)c2ccccc2c1=O`: in test [1], the cell count stood at 547. Also, the inhibition was -12.2% (inactive) in test [1], -119% (inactive) in test [2], 7.93% (inactive) in test [4] and 27.6% (inactive) in test [9]. In addition, the nuclei count in [2] was determined as 136%. Also, the figures for the z-score in test [3] (setting [10]), in [3] (setting [11]) and in test [3] (setting [12]) were 0.183, -0.855 and 0.203, respectively. In test [5], the fluorescence slope was -0.492 (inactive). In addition, the NADPH fluorescence slope in test [6] is -6.3e-05 (inactive). For the same compound, the slope in test [7] is 0.0065 (inactive). Also, the compound was classed as inactive in [8].

As for `CCCCOc1ccc(C2CC(=O)N(C)C2=O)cc1` (centres undefined), the cell count in [1] stood at 641. In addition, the inhibition in test [1] was -9.7% (inactive); in test [2] it was 63.8% (inactive); in test [4], 7.48% (inactive); in test [9] it was 3.29% (inactive). The compound also displayed a nuclei count in test [2] of 175%. Besides, the z-score in test [3] (setting [10]) was -0.371; in test [3] (setting [11]), -0.965; in [3] (setting [12]), 1.92. Further, the fluorescence slope in test [5] was -0.516 (inactive). Besides, in [6], the NADPH fluorescence slope was -6.5e-05 (inactive). For the same compound, in test [7], the slope was 0.00432 (inactive). The call in test [8] was inactive.

Turning to `CSCCC(CO)NC(=O)OCc1ccccc1` (centres undefined), the cell count in test [1] is 562. Besides, the inhibition is -15% (inactive) in [1], -130% (inactive) in test [2], 3.97% (inactive) in [4] and 2.98% (inactive) in test [9]. In test [2], this compound registered a nuclei count of 142%. The figures for the z-score in test [3] (setting [10]), in [3] (setting [11]) and in [3] (setting [12]) were 1.72, -0.612 and -0.962, respectively. Further, the fluorescence slope in test [5] is -0.503 (inactive). Moreover, in [6], the NADPH fluorescence slope was -8.5e-05 (inactive). Also, in [7], the slope is 0.00774 (inactive). In test [8], the compound was called inactive.

Regarding `CCc1nnc(NC(=O)c2c(O)c3c([nH]c2=O)CCCC3)s1`, in [1], the cell count came to 332. Further, the inhibition in test [1] is -15.4% (inactive); in [2] it was -91.6% (inactive); in test [4] it was -7.01% (inactive); in test [9], 8.98% (inactive). The compound further had a nuclei count in [2] of 154%. For the same compound, the z-score was 0.462 in [3] (setting [10]), -0.342 in test [3] (setting [11]) and -0.281 in test [3] (setting [12]). Also, the fluorescence slope in [5] was -0.391 (inactive). The NADPH fluorescence slope in test [6] is -0.000158 (inactive). The slope in [7] is 0.00514 (inactive). In addition, the outcome in test [8] was inactive.

Turning to `Cc1[nH]nc2cn[nH]c12`, the cell count in test [1] was 531. The inhibition in [1] is -7.3% (inactive); in test [2], -92.8% (inactive); in test [4], -5.89% (inactive); in test [9], 4.67% (inactive). Also, the nuclei count in test [2] turned out to be 130%. Also, the z-score was -0.515 in test [3] (setting [10]), 1.09 in test [3] (setting [11]) and 1.21 in test [3] (setting [12]). The fluorescence slope in [5] is -0.526 (inactive). Moreover, the NADPH fluorescence slope in test [6] was -5.7e-05 (inactive). The slope in test [7] is 0.00413 (inactive). The outcome in [8] was inactive.

For the compound `CC1(C)CC(=O)c2cc(C(=O)N3CCCC(C)(C)C3)c(=O)n(-c3ccccc3)c2C1`, the cell count in test [1] turned out to be 523. The inhibition in [1] is -8% (inactive); in [2] it was -71.4% (inactive); in [4], 7.48% (inactive); in [9], 31.5% (inactive). The nuclei count in [2] stood at 121%. Besides, the figures for the z-score in test [3] (setting [10]), in [3] (setting [11]) and in test [3] (setting [12]) were 0.578, 0.18 and 1.1, respectively. In test [5], the fluorescence slope was -0.48 (inactive). Besides, the NADPH fluorescence slope in [6] is -0.000165 (inactive). For the same compound, the slope in [7] was 0.00502 (inactive). Further, the compound was called inactive in [8].

With `CC(C)N1CCc2c(sc(N)c2C#N)C1`, the cell count in [1] is 617. The inhibition in test [1] is -10.3% (inactive); in test [2], 39.1% (inactive); in test [4], 2.71% (inactive); in test [9], 5.66% (inactive). In [2], the nuclei count came out at 177%. The z-score is -1.53 in [3] (setting [10]), 0.299 in test [3] (setting [11]) and 0.555 in [3] (setting [12]). In addition, the fluorescence slope in [5] was -0.418 (inactive). Further, the NADPH fluorescence slope in [6] is -6.5e-05 (inactive). Besides, in [7], the slope was 0.00503 (inactive). For the same compound, the call in test [8] was inactive.

Turning to `C=CCOC(=O)C1=C(C)OC(N)=C(C#N)C1c1ccoc1` (centres undefined), in test [1], the cell count came out at 564. Moreover, the inhibition in test [1] is 2.9% (inactive); in test [2] it was -24.3% (inactive); in [4], 2.46% (inactive); in [9] it was 26.4% (inactive). In test [2], this compound came in with a nuclei count of 166%. In addition, the z-score in test [3] (setting [10]) was -0.735; in test [3] (setting [11]) it was -0.099; in test [3] (setting [12]), 0.124. In addition, the fluorescence slope in test [5] is -0.32 (inactive). The NADPH fluorescence slope in test [6] was 2.2e-05 (inactive). The slope in [7] is 0.00536 (inactive). In addition, the result in [8] was inactive.

For `CCOc1ccc(C2=Nn3c(nnc3-c3ccccn3)SC2)cc1`, in [1], the cell count amounted to 493. Further, the inhibition in test [1] was 1.1% (inactive); in test [2], -197% (inactive); in test [4], -13.3% (inactive); in test [9] it was 0.114% (inactive). In test [2], this compound displayed a nuclei count of 107%. Also, the z-score in [3] (setting [10]) was 1.13; in [3] (setting [11]) it was -0.317; in [3] (setting [12]), 0.587. Further, in [5], the fluorescence slope was -0.467 (inactive). In addition, the NADPH fluorescence slope in test [6] was -3.6e-05 (inactive). In [7], the slope is 0.00617 (inactive). Further, the result in test [8] was inactive.

For the compound `C=C(C)CSC1=C(C#N)C(c2ccsc2)CC(=O)N1` (centres undefined), the cell count in [1] turned out to be 486. For the same compound, the inhibition is -5% (inactive) in test [1], 8.3% (inactive) in test [2], -5.89% (inactive) in test [4] and 13% (inactive) in test [9]. The compound also returned a nuclei count in test [2] of 121%. Moreover, the z-score in test [3] (setting [10]) was -1; in [3] (setting [11]) it was -0.892; in test [3] (setting [12]), 0.991. For the same compound, the fluorescence slope in test [5] is -0.512 (inactive). Also, the NADPH fluorescence slope in test [6] was -6.2e-05 (inactive). Also, the slope in test [7] was 0.00453 (inactive). Moreover, in [8], the call was inactive.

On to `CC(C)Nc1nc(NC(C)C)nc(N(C)n2cnnc2)n1`, for which the cell count in test [1] was determined as 629. The inhibition is -8.8% (inactive) in test [1], 27.2% (inactive) in [2], 20.8% (inactive) in test [4] and -5.15% (inactive) in test [9]. For the same compound, the nuclei count in [2] was 188%. Further, the z-score in test [3] (setting [10]) was 0.189; in test [3] (setting [11]), -1.82; in [3] (setting [12]), 0.165. Besides, the fluorescence slope in test [5] was -0.482 (inactive). The NADPH fluorescence slope in [6] was -0.000155 (inactive). In addition, in test [7], the slope was 0.0051 (inactive). Besides, the compound was classed as inactive in test [8].

For the origin of these results see PubChem BioAssay.
